ChEMBL document CHEMBL2321836, “Discovery of novel Trypanosoma brucei phosphodiesterase B1 inhibitors by virtual screening against the unliganded TbrPDEB1 crystal structure” (J Med Chem, 2013)

Columns and labels:
[1] = target: 3',5'-cyclic-AMP phosphodiesterase 4B (Homo sapiens, UniProt Q07343); experiment: Inhibition of human full length PDE4B expressed in insect SF21 cells using cAMP as substrate by scintillation proximity assay
Procedure, shortened: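 Full-length enzyme harvested by sonication of supernatants of overexpressing Sf21 cells. Scintillation proximity assay with 0.5 μM cAMP substrate. Enzyme level set so that <20% of cAMP was consumed. Blanks used denatured protein. Run in at least duplicate. IC50 obtained by a one-site competitive binding fit, with curves assumed to plateau at 100% inhibition.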

[2] = target: T1, Class 1 phosphodiesterase PDEB1 (Trypanosoma brucei, UniProt Q8WQX9); experiment: Inhibition of Trypanosoma brucei full length PDEB1 expressed in insect SF21 cells using cAMP as substrate by scintillation proximity assay
T1 sequence (Q8WQX9 whole entry): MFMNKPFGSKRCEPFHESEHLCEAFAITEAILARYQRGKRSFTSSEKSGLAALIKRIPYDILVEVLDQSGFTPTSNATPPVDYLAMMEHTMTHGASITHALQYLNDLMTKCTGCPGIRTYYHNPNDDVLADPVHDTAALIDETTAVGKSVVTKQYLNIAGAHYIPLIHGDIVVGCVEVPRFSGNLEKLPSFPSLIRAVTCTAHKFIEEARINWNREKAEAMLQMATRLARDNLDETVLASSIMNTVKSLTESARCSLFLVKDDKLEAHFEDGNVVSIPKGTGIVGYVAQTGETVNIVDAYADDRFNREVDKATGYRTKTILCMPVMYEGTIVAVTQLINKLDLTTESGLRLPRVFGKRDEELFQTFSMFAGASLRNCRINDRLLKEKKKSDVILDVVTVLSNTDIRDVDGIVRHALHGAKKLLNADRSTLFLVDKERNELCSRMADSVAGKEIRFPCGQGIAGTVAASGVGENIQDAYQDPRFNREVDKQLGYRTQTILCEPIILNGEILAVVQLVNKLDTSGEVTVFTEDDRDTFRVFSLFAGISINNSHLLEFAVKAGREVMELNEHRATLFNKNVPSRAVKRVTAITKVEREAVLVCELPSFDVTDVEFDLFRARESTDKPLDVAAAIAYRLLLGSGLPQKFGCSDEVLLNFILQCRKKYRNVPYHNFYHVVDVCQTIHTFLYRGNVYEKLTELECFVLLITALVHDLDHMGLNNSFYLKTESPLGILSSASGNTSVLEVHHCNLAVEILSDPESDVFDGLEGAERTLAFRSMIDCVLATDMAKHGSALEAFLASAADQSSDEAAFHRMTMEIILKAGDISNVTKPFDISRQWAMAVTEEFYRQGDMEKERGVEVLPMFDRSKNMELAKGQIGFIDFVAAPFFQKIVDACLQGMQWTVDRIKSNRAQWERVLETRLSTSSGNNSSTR
Procedure, shortened: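 Full-length enzyme harvested by sonication of supernatants of overexpressing Sf21 cells. Scintillation proximity assay with 0.5 μM cAMP substrate. Enzyme level set so that <20% of cAMP was consumed. Blanks used denatured protein. Run in at least duplicate.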

[3] = Selectivity ratio of IC50 for Trypanosoma brucei PDEB1 to IC50 for human PDE4B

3',5'-cyclic-AMP phosphodiesterase 4B, sequence (Q07343 whole entry): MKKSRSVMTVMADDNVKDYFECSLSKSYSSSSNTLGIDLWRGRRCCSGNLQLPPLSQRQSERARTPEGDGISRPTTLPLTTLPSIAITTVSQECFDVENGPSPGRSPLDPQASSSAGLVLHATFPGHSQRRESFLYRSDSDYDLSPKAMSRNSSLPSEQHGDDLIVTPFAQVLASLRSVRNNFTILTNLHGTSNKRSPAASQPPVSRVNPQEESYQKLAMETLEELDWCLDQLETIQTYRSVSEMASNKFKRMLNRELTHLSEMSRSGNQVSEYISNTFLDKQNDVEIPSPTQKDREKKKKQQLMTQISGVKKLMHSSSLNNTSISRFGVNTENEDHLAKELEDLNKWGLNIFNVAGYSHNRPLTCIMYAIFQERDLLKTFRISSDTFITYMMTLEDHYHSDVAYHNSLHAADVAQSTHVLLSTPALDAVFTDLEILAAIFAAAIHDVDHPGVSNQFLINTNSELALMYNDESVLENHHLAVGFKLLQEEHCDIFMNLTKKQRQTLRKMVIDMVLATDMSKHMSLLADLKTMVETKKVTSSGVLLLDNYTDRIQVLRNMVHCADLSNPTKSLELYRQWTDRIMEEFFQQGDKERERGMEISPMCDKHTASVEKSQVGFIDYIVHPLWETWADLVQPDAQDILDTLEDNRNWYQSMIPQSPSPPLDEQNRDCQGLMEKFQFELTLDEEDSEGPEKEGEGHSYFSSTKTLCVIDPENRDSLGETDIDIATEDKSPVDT

Compound | IC50 [1] [µM] | IC50 [2] [µM] | Ratio IC50 [3]
O=C1c2cccc3cccc(c23)C(=O)N1CCCC(=O)N(Cc1ccco1)C1CC1 | 16 | 41 | 2.6
CCCn1c(=O)n(C)c(=O)c2c(SCC(=O)c3ccc(Cl)cc3)nc(CC(C)C)nc21 | 26 | 10 | 0.4
O=C(NCc1ccc(Cn2cncn2)cc1)c1ccc2[nH]c3c(c2c1)CCCC3 | 68 | 75 | 
Cc1cc(SCC(=O)c2ccc(O)c(O)c2)n2nc(C)c(-c3ccccc3)c2n1 | 5 | 13 | 
O=C(CCCSc1ncnc2sc(-c3ccccc3)cc12)N1CCOCC1 | 14 | 12 | 
O=C(CCc1nc2ccccc2n(CCc2ccccc2)c1=O)N1CCCCC1 | 15 | 54 | 3.6
